Measured values: publication PMC5508980 (Molecular nutrition & food research, 2017)
Counter-ions that a name gives are not always drawn.

Key:
Assay type in all cases: biochemical
recombinant HDAC1 = recombinant HDAC1 (Homo sapiens, UniProt Q13547); assay: Recombinant HDAC activity assay; settings: for remaining activity at 50 µM: 2 h, read-out: % HDAC activity, Class I HDACs, 1
recombinant HDAC3 = recombinant HDAC3 (Homo sapiens, UniProt O15379); assay: Recombinant HDAC activity assay; settings: for remaining activity at 50 µM: 2 h, read-out: % HDAC activity, Class I HDACs, 3
Sequence of recombinant HDAC3 (O15379 whole entry): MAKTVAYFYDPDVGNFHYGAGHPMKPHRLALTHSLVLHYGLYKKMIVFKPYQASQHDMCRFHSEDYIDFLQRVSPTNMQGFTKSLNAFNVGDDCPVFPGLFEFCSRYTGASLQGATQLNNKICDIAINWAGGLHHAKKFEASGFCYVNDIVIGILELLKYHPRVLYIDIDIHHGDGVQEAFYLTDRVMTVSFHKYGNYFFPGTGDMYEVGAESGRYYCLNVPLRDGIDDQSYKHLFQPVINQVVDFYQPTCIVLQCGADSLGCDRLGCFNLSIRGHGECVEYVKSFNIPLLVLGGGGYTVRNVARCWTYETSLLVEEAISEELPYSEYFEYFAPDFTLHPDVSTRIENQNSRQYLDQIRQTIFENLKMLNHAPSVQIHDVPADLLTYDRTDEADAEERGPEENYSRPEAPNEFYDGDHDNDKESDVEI
Sequence of recombinant HDAC3 (Q9Y618 395-489 partner limits assumed): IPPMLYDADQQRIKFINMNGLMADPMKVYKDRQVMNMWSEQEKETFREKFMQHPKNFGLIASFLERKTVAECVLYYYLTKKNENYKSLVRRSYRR

recombinant HDAC7 = biological target: T1, recombinant HDAC7 (Homo sapiens, UniProt Q8WUI4); assay: Recombinant HDAC activity assay; settings: for % HDAC activity, Class IIa HDACs, 7: recombinant protein incubated with 50 µM compound, 2 hrs
T1 sequence (Q8WUI4 1-952): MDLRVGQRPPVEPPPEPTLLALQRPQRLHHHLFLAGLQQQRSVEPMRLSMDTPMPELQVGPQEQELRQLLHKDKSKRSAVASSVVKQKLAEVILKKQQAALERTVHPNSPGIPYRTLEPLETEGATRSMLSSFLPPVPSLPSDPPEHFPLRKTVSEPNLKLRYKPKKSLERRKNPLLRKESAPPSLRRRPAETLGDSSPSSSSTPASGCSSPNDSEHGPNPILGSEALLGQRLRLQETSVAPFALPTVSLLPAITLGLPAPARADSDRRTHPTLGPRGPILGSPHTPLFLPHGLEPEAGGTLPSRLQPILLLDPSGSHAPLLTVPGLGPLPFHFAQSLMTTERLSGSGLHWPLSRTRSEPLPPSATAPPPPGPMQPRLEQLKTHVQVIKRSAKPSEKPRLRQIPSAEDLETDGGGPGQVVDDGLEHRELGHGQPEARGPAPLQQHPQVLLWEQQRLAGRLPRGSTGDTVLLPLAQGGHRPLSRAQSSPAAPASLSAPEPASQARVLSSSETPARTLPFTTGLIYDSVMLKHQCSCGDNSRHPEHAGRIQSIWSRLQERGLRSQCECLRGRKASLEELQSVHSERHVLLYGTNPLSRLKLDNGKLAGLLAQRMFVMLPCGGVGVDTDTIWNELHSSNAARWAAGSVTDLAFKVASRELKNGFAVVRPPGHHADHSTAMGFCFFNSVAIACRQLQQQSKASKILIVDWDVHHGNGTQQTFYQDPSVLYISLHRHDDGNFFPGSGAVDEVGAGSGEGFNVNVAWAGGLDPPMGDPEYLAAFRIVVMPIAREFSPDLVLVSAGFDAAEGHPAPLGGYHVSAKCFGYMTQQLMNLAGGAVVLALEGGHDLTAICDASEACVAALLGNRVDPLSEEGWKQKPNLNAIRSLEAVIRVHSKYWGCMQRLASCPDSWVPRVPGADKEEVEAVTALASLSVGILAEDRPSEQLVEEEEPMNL

recombinant HDAC2 = recombinant HDAC2 (Homo sapiens, UniProt Q92769); assay: Recombinant HDAC activity assay; settings: for remaining activity at 50 µM: 2 h, read-out: % HDAC activity, Class I HDACs, 2
Sequence of recombinant HDAC2 (Q92769 whole entry): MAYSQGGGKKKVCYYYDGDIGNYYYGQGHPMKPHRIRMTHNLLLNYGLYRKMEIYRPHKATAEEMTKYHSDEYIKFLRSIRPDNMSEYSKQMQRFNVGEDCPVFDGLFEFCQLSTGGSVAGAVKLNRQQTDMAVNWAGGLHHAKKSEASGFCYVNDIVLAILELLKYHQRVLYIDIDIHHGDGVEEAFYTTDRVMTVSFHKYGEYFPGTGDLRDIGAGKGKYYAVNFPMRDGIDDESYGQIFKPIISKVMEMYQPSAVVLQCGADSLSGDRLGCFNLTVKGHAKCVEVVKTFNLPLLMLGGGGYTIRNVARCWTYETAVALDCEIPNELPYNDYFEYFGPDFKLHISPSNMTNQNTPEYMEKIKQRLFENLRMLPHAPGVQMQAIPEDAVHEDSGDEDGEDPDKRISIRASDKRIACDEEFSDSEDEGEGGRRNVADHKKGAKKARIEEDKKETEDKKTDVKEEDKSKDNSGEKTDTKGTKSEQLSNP

recombinant HDAC8 = biological target: T2, recombinant HDAC8 (Homo sapiens, UniProt Q9BY41); assay: Recombinant HDAC activity assay; settings: for remaining activity at 50 µM: 2 h, read-out: % HDAC activity, Class I HDACs, 8; for % HDAC activity, Class I HDACs, 8: recombinant protein incubated with 50 µM compound, 2 hrs
T2 sequence (Q9BY41 1-377): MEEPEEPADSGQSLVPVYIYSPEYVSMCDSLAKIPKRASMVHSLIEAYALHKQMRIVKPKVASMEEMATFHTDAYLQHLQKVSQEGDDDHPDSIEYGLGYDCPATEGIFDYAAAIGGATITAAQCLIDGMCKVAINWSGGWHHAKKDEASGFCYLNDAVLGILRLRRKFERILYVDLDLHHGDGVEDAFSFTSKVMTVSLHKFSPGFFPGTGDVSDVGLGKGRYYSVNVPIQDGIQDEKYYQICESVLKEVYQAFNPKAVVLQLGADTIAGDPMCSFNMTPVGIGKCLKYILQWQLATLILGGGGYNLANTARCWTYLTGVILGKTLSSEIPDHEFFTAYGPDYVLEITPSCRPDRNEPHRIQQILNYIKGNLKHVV

recombinant HDAC9 = recombinant HDAC9 (Homo sapiens, UniProt Q9UKV0); assay: Recombinant HDAC activity assay; settings: for remaining activity at 50 µM: 2 h, read-out: % HDAC activity, Class IIa HDACs, 9
Sequence of recombinant HDAC9 (Q9UKV0 whole entry): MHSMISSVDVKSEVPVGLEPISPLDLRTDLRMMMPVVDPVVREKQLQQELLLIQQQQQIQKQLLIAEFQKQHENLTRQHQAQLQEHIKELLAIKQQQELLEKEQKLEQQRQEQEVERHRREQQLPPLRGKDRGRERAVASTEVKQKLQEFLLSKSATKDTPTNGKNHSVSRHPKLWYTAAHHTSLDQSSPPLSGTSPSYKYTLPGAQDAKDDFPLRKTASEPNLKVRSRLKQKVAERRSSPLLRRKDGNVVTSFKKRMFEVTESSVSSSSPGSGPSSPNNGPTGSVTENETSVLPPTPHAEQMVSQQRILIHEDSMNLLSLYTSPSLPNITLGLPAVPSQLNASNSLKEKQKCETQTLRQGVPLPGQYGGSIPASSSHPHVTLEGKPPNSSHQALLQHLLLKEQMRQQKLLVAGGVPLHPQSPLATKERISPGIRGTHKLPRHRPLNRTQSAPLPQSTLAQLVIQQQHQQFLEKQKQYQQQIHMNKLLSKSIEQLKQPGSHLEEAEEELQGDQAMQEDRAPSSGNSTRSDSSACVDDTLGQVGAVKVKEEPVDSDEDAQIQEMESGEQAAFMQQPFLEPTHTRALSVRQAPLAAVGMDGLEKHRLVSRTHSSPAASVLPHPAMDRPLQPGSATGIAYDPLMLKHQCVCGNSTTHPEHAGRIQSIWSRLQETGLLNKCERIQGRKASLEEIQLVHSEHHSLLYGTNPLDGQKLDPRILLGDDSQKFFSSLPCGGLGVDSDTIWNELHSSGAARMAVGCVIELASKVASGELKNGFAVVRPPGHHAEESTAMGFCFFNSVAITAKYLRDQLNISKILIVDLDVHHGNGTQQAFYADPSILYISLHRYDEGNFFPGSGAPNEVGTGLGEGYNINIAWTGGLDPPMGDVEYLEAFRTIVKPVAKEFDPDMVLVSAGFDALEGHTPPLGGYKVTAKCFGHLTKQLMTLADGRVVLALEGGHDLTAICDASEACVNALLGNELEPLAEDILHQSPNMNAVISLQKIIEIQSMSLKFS

recombinant HDAC5 = recombinant HDAC5 (Homo sapiens, UniProt Q9UQL6); assay: Recombinant HDAC activity assay; settings: for remaining activity at 50 µM: 2 h, read-out: % HDAC activity, Class IIa HDACs, 5
Sequence of recombinant HDAC5 (Q9UQL6 whole entry): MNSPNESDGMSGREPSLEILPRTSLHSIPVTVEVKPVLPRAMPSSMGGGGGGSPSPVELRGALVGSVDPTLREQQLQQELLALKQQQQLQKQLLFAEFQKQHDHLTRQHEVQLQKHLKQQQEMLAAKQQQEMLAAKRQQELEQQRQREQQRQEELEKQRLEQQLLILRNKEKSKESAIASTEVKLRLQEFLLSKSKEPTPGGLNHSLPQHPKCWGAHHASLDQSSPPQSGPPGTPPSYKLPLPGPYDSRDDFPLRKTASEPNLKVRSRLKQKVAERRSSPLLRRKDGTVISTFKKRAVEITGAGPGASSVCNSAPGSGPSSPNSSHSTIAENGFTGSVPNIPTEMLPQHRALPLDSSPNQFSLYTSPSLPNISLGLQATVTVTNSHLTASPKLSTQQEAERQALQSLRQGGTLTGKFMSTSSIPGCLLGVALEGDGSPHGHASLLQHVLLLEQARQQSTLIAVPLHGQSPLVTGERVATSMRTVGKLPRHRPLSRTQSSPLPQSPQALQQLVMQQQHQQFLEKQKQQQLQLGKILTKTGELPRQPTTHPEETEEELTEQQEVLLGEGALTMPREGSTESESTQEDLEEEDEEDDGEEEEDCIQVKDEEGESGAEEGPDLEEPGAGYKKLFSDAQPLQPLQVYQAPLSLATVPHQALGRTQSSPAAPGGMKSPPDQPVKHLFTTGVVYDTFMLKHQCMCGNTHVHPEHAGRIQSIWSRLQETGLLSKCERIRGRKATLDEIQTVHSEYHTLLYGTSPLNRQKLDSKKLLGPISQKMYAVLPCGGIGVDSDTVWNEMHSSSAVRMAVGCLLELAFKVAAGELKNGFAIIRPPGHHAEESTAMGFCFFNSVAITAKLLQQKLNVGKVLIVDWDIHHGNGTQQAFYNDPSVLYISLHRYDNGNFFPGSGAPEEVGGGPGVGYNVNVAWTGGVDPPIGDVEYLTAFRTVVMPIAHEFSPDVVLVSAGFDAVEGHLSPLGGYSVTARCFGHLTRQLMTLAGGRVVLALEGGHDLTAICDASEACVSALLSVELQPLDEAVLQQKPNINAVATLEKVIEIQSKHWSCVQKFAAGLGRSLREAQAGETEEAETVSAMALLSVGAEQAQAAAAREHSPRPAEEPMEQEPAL

recombinant HDAC10 = biological target: T3, recombinant HDAC10 (Homo sapiens, UniProt Q969S8); assay: Recombinant HDAC activity assay; settings: for remaining activity at 50 µM: 2 h, read-out: % HDAC activity, Class IIb HDACs, 10
T3 sequence (Q969S8 1-669): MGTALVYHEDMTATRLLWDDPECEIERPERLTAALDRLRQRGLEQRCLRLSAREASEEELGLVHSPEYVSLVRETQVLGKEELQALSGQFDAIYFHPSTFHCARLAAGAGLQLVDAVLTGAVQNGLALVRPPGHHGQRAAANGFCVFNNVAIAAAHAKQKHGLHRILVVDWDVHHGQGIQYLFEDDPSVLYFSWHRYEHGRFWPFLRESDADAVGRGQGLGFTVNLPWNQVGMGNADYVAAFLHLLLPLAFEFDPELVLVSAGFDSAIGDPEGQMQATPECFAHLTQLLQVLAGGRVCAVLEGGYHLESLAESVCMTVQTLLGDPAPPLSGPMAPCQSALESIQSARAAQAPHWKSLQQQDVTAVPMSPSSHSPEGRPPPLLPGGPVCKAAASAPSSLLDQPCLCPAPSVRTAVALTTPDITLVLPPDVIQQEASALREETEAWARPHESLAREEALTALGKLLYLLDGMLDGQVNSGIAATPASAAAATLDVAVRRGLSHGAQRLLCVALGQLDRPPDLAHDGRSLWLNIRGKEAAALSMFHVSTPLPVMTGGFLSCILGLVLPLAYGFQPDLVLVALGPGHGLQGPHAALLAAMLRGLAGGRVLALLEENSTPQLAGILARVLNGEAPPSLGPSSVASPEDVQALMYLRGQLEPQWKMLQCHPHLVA

recombinant HDAC6 = biological target: T4, recombinant HDAC6 (Homo sapiens, UniProt Q9UBN7); assay: Recombinant HDAC activity assay; settings: 2 h, read-out: % HDAC activity, Class IIb HDACs, 6
T4 sequence (Q9UBN7 1-1215): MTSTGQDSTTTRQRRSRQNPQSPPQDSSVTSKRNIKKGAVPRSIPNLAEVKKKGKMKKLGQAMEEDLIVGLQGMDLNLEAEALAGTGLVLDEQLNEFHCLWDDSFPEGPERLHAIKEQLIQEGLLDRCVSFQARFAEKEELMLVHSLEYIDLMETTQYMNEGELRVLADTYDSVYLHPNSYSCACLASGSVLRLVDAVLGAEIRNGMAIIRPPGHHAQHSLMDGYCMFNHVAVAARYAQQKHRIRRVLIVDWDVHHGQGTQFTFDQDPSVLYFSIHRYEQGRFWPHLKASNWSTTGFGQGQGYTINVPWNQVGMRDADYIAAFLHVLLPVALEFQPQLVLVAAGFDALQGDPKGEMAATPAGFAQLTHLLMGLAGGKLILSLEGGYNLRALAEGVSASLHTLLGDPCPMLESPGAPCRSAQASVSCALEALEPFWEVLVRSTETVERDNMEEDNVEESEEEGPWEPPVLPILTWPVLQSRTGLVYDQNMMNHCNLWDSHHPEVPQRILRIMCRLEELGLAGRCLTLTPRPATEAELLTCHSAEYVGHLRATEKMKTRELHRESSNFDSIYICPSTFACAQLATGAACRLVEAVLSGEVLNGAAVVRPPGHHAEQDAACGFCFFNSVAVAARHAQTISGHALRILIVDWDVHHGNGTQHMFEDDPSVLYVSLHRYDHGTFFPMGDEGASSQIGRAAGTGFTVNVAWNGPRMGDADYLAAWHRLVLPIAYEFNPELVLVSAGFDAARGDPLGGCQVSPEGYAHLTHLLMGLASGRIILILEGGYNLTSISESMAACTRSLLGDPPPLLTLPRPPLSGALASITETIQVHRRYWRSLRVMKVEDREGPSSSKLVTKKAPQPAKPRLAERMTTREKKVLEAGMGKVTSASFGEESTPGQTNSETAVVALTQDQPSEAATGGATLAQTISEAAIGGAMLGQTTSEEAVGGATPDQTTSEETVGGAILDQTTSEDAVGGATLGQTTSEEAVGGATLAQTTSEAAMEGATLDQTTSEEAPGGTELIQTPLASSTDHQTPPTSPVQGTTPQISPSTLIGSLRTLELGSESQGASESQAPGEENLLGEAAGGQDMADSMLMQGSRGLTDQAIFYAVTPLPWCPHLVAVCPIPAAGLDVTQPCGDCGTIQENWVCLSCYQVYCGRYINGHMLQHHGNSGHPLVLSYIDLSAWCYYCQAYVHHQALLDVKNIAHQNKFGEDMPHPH

recombinant HDAC4 = recombinant HDAC4 (Homo sapiens, UniProt P56524); assay: Recombinant HDAC activity assay; settings: recombinant protein incubated with 50 µM compound, 2 hrs
Sequence of recombinant HDAC4 (P56524 whole entry): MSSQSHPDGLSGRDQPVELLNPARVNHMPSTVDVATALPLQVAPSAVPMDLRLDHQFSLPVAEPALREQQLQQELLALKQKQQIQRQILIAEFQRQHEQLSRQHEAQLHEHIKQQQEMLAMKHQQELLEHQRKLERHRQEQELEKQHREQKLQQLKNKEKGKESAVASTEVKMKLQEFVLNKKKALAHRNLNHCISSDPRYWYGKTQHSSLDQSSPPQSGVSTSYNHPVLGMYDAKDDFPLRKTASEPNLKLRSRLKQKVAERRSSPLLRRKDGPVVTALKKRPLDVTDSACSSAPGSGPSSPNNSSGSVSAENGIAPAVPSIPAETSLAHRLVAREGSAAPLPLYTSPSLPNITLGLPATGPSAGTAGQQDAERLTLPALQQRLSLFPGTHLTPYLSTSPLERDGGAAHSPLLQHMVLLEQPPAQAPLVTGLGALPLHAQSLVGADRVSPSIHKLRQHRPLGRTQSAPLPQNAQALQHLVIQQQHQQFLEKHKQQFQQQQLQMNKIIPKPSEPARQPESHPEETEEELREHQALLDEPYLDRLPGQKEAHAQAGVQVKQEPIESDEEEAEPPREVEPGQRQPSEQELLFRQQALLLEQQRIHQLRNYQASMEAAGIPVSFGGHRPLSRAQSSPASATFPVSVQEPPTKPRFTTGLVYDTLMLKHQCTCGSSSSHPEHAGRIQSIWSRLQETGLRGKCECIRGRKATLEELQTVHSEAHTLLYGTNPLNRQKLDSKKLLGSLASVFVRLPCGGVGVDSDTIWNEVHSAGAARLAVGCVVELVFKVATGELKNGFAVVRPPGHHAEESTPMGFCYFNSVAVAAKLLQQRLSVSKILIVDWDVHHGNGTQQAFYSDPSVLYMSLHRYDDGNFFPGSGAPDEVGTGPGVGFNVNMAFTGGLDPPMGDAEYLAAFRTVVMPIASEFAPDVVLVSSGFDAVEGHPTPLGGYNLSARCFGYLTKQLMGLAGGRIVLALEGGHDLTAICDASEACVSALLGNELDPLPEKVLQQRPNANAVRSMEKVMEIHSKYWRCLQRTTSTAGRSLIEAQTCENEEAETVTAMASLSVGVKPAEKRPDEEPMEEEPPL

[1] = test system: HDAC activity in bovine cardiac tissue; assay: Natural product library screen with class-selective HDAC substrates; settings: 2 hours treatment
Procedure, shortened: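 The screen covered 131 natural compounds against bovine cardiac tissue lysate at 30 µg protein/well in PBS (pH 7.4 lysis buffer with Triton X-100 and NaCl). Test compound for 2 h, then separate class I, IIa or IIb fluorogenic acyl-lysine-AMC substrates for 2 h at 37 °C. Developer (Triton X-100, 3 µM TSA, 0.75 mg/ml trypsin) for 20 min; fluorescence read at 360/460 nm.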

[2] = recombinant protein incubated with 50 µM compound, 2 hrs

Sequence of recombinant HDAC1 (Q13547 whole entry): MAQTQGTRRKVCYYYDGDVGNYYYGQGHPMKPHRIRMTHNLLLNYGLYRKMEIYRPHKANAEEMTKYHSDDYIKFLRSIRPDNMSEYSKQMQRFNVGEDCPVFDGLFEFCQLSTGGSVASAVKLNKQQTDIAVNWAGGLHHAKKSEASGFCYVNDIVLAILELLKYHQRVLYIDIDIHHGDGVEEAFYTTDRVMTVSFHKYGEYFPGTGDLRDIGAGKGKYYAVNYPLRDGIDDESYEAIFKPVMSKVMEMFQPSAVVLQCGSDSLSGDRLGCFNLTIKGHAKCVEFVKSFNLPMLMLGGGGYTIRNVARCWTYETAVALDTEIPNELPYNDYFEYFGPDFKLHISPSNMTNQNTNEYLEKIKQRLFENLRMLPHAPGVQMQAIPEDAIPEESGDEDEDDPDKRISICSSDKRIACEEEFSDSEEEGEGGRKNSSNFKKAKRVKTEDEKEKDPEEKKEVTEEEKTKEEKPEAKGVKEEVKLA

| SMILES | remaining activity at 50 µM (recombinant HDAC1) [%] | remaining activity at 50 µM (recombinant HDAC3) [%] | % HDAC activity, Class IIa HDACs, 7 (recombinant HDAC7) | remaining activity at 50 µM (recombinant HDAC2) [%] | remaining activity at 50 µM (recombinant HDAC8) [%] | remaining activity at 50 µM (recombinant HDAC9) [%] | remaining activity at 50 µM (recombinant HDAC5) [%] | remaining activity at 50 µM (recombinant HDAC10) [%] | other results |
| --- | --- | --- | --- | --- | --- | --- | --- | --- | --- |
| O=C(O)[C@H]1O[C@@H](Oc2cc3oc(-c4ccccc4)cc(=O)c3c(O)c2O)[C@H](O)[C@@H](O)[C@@H]1O [Baicalin] | 89 | 81.7 | - | 72.9 | 78.3 | 91.5 | 81.8 | 84.7 | remaining activity at 50 µM (recombinant HDAC6): 86.2% |
| O=C1c2c(O)cc(O)cc2O[C@H](c2cc(O)c(O)c(O)c2)[C@H]1O [Dihydromyricetin] | 90 | 82.5 |  | 73.9 | 81.9 | 92.5 | 73.4 | 86.3 | remaining activity at 50 µM (recombinant HDAC7; 2 h, read-out: % HDAC activity, Class IIa HDACs, 7): 94% |
| O=C(O[C@@H]1Cc2c(O)cc(O)cc2O[C@@H]1c1cc(O)c(O)c(O)c1)c1cc(O)c(O)c(O)c1 [EGCG, epigallocatechin gallate] |  |  | - |  |  |  |  |  | % HDAC activity, Class I HDACs, 8 (recombinant HDAC8): 89.1%; % HDAC activity, Class IIa HDACs, 4 (recombinant HDAC4): 82.5%; % HDAC activity, Class IIb HDACs, 10 (recombinant HDAC10; [2]): 91.2% |
| O.O=c1c(O)c(-c2ccc(O)cc2O)oc2cc(O)cc(O)c12 [Morin hydrate] |  |  | - |  |  |  |  |  | % HDAC activity, Class I HDACs, 1 (recombinant HDAC1; [2]): 62.3%; % HDAC activity, Class I HDACs, 3 (recombinant HDAC3; [2]): 56.0%; % HDAC activity, Class I HDACs, 2 (recombinant HDAC2; [2]): 43.3%; % HDAC activity, Class I HDACs, 8 (recombinant HDAC8): 49.3%; % HDAC activity, Class IIa HDACs, 9 (recombinant HDAC9; [2]): 56.1%; % HDAC activity, Class IIa HDACs, 5 (recombinant HDAC5; [2]): 56.7% |
| O=c1c(O)c(-c2ccc(O)cc2)oc2cc(O)cc(O)c12 [Kaempferol] | 72.8 | 66.9 | - | 71.7 | 68.7 | 70.6 | 73.5 | 71.6 |  |
| COc1ccc2cc3[n+](cc2c1OC)CCc1cc2c(cc1-3)OCO2 [Berberine HCl, berberine hydrochloride] | 50.5 | 48.3 |  | 70.3 | 46.8 |  |  | 45 | remaining activity at 50 µM (recombinant HDAC6): 60.9% |
| O=c1cc(-c2ccc(O)c(O)c2)oc2cc(O)cc(O)c12 [Luteolin] | 60.7 | 51.4 | - | 49.5 | 52.8 | 52.3 | 59.5 | 55.9 | catalytic HDAC activity across class I, IIa and IIb substrates, effect in words [1]: dose-dependent pan-HDAC inhibition |
| O=c1cc(-c2ccccc2)oc2cc(O)c(O)c(O)c12 [Baicalein] |  | 59.2 | - |  |  | 66.1 | 76.6 |  |  |
| O=C1Nc2ccccc2/C1=C1/Nc2ccccc2C1=O [Indirubin] | 61.5 | 56.6 | - | 58.7 | 58.4 |  |  | 67 | remaining activity at 50 µM (recombinant HDAC6): 65.7% |
| O=c1c(O)c(-c2cc(O)c(O)c(O)c2)oc2cc(O)cc(O)c12 [Myricetin] | 68 | 59.9 | - |  | 60.2 | 77 | 65.1 | 63.4 | catalytic HDAC activity across class I, IIa and IIb substrates, effect in words [1]: pan-HDAC inhibition |
| O=C(O)/C=C/c1ccc(O)c(O)c1 [Caffeic acid] |  |  | - |  |  |  |  |  |  |
